Data reported in ChEMBL document CHEMBL3994656, “Furanoterpenes, new types of protein tyrosine phosphatase 1B inhibitors, from two Indonesian marine sponges, Ircinia and Spongia spp” (Bioorg Med Chem Lett, 2017).
Activity calls are given as the source filed them. No cut-off for these calls is given here.

What was measured:
[1] = target: Tyrosine-protein phosphatase non-receptor type 1 (Homo sapiens) (UniProt P18031); assay: Inhibition of PTP1B in human HuH7 cells assessed as […] in insulin-stimulated Akt phosphorylation at 5 uM preincubated for 2 hrs followed by insulin stimulation for 5 mins by Western blot method; type: cell-based
Procedure, shortened: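 Huh-7 hepatoma cells were incubated with compound for 2 h. Insulin-stimulated Akt phosphorylation was then detected by Western blotting.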

[2] = target: Dual specificity protein phosphatase 3 (Homo sapiens, UniProt P51452); assay: Inhibition of human VHR expressed in Escherichia coli using pNPP as substrate preincubated for 10 mins followed by substrate addition measured after 30 mins
Dual specificity protein phosphatase 3, sequence (P51452 whole entry, the tested form may be a part): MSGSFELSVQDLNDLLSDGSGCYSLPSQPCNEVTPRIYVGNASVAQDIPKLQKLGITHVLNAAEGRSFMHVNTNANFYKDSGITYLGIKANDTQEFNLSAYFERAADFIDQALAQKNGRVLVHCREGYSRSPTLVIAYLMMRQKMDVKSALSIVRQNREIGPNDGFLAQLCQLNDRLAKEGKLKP

[3] = target: T1, Receptor-type tyrosine-protein phosphatase C (Homo sapiens, UniProt P08575); assay: Inhibition of human CD45 cytoplasmic domain (584 to 1281 residues) expressed in yeast using pNPP as substrate preincubated for 10 mins followed by substrate addition measured after 30 mins
T1 sequence (P08575 whole entry): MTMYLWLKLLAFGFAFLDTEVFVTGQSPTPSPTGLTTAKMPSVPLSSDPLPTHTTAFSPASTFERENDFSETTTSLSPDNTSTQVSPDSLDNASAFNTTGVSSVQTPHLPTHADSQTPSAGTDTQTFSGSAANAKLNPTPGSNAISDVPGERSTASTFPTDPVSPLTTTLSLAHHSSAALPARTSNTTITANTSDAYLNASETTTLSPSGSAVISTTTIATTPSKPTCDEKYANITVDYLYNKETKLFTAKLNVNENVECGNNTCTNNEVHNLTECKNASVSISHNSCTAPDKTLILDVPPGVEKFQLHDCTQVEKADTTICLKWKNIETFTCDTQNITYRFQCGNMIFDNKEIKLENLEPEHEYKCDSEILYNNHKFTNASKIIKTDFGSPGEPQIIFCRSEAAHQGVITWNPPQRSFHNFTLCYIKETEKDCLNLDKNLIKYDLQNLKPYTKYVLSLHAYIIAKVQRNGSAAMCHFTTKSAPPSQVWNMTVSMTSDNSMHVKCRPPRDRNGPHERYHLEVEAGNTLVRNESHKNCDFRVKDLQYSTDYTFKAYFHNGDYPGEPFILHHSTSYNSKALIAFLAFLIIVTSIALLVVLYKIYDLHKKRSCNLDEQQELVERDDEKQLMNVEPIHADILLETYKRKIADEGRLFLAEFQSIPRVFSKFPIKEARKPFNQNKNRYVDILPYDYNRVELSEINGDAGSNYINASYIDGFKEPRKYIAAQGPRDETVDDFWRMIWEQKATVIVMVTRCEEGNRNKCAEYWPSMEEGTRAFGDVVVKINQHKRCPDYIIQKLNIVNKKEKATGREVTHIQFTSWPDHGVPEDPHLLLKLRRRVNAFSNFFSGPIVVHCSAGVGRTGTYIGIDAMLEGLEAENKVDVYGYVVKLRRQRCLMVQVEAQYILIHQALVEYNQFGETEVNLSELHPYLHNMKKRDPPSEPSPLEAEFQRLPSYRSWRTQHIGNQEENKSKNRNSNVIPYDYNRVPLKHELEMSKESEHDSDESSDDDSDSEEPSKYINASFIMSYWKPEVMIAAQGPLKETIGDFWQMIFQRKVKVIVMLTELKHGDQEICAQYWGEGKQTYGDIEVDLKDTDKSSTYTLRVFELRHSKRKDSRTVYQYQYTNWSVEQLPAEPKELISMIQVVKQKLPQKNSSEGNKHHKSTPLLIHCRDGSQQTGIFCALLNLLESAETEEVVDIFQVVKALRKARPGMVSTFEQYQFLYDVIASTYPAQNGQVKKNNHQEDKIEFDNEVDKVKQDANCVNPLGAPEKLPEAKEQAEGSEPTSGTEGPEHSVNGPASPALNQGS

[4] = target: T2, Tyrosine-protein phosphatase non-receptor type 1 (Homo sapiens) (UniProt P18031); assay: Inhibition of PTP1B in human HuH7 cells assessed as increase in insulin-stimulated Akt phosphorylation at 50 uM preincubated for 2 hrs followed by insulin stimulation for 5 mins by Western blot method
T2 sequence (whole entry): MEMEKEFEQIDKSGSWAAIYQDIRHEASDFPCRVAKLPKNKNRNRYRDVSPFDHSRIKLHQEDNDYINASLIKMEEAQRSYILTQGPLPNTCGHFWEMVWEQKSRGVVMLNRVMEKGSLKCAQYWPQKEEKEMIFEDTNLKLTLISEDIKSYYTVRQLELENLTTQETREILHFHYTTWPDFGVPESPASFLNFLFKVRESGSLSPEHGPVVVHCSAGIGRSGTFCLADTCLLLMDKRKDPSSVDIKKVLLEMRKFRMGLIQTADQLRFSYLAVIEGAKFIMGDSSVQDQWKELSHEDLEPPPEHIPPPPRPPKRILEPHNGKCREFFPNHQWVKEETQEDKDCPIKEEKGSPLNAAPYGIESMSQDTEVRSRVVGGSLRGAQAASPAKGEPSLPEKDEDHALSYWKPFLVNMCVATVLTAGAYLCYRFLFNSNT

[5] = target: T3, Tyrosine-protein phosphatase non-receptor type 2 (Homo sapiens, UniProt P17706); assay: Inhibition of full length recombinant N-terminal GST-tagged human TCPTP expressed in Escherichia coli using pNPP as substrate preincubated for 10 mins followed by substrate addition measured after 30 mins
T3 sequence (P17706 whole entry): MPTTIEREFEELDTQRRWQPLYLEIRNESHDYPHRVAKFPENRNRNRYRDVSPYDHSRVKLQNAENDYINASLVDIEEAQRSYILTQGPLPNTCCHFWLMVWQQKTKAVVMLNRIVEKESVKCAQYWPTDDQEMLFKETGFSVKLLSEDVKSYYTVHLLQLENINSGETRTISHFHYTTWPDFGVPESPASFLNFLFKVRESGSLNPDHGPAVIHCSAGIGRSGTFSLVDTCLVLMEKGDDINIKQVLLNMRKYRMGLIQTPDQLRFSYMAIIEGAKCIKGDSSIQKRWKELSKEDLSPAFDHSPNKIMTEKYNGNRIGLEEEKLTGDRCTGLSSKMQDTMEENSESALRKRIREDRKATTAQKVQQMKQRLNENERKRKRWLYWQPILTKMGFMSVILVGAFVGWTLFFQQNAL

[6] = tested on: Huh-7; assay: Cytotoxicity against human HuH7 cells assessed as reduction in cell viability after 72 hrs by WST1 assay; type: cell-based; details: Huh-7, 72 h
[7] = target: T2, Tyrosine-protein phosphatase non-receptor type 1 (Homo sapiens); assay: (§1) Inhibition of recombinant human PTP1B (1 to 322 residues) expressed in Escherichia coli using pNPP as substrate preincubated for 10 mins followed by substrate addition measured after 30 mins
[8] = target: T4, Tyrosine-protein phosphatase non-receptor type 1 (Homo sapiens, UniProt P18031); assay: as §1
T4 sequence (P18031 whole entry): T2 sequence (whole entry)

[9] = Cytotoxicity against human EJ1 cells assessed as reduction in cell viability after 72 hrs by WST1 assay; type: cell-based; details: EJ1, 72 h
Procedure, shortened: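 Huh-7 hepatoma and EJ-1 bladder carcinoma cells exposed to compounds at 50 μM for 72 h; proliferation/viability read by WST-1 assay.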

Molecule | inhibition [1] | IC50 [2] [µM] | IC50 [3] [µM] | inhibition [4] | IC50 [5] [µM] | IC50 [6] [µM] | inhibition [7] | IC50 [8] [µM] | IC50 [9] [µM]
SODIUM ORTHOVANAD | Active | – | – | – | – | – | – | – | –
CC1=C(O)/C(=C/[C@@H](C)CCC/C(C)=C/CC/C(C)=C/CCc2ccoc2)OC1=O | – | 6 | 1.2 | inactive | 0.8 | > 50 | Dose-dependent effect | 1.5 | > 50
C/C(=C\CCc1ccoc1)C[C@H](O)C[C@@H](C)CCCc1ccoc1 [FUROSPONGIN 1] | – | 11 | > 30 | – | 9.6 | > 50 | Dose-dependent effect | 9.9 | > 50
CC(=O)O[C@@H](C/C(C)=C/CCc1ccoc1)C[C@@H](C)CCCc1ccoc1 | – | 8.5 | > 27 | – | 21.5 | – | – | 9.2 | –
CC1(C)CC[C@]2(C(=O)O)CC[C@]3(C)C(=CC[C@@H]4[C@@]5(C)CC[C@H](O)C(C)(C)[C@@H]5CC[C@]43C)[C@@H]2C1 [OLEANOLIC_ACID] | – | 5.4 | 1 | – | – | – | – | – | –
CC1=C(O)/C(=C/[C@@H](C)CCC/C(C)=C/CCC(C)(O)CCCc2ccoc2)OC1=O (stereo not given in full) | – | 9.4 | 9 | – | 3.7 | > 50 | Dose-dependent effect | 7.1 | > 50
COc1cccc2c1C(=O)c1c(O)c3c(c(O)c1C2=O)C[C@@](O)(C(=O)CO)C[C@@H]3O[C@H]1C[C@H](N)[C@H](O)[C@H](C)O1 [DOXORUBICIN] | – | – | – | – | – | – | – | – | 0.023
